PolyA inhibitor: yeast polyadenylation inhibition | S. cerevisiae SKY197-pL101 polyadenylation reporter, beta-gal luminescence; efflux-impaired pdr1/pdr3 knockout yeast; score 100 = 6 SD above DMSO | activity score, % at 12 µM | hit rate 0.02% among 300,000;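 active = lowest replicate activity score at least 50, where 100 means six control SD above control mean; inconclusive = lowest score under 50 but half or more replicates reach 50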;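 also: yeast exposed to compound for 9 h at 30 °C; higher score means more reporter readthrough which indicates perturbed polyadenylation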
proCasp7 act: counter-screen: procaspase-7 (human) activation | AID 463210 | activation, % at 8.5 µM | hit rate 0.093% among 330,000 | recombinant procaspase-7, Ac-DEVD-pNA absorbance 405 nm; D23A/D198A/D206A triple mutant, cannot self-cleave; scale: DMSO 0, 5 µM enzyme 100;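 active = percent activation above the screen-wide mean plus 3 SD, cut at about 25% in these data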
Target sequence (P55210 whole entry D23A/D198A/D206A): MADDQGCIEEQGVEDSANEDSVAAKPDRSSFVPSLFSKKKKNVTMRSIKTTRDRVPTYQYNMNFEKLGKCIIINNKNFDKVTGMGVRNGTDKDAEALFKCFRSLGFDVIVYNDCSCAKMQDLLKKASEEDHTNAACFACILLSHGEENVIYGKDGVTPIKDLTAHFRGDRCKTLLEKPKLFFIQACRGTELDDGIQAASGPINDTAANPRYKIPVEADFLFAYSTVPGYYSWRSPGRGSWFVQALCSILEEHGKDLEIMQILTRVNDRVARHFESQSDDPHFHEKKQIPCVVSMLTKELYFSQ
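Assay system: Uncleavable procaspase-7 mutant enzyme; Input: 2 µM procaspase-7 mutant as dispensed; Also added: DEVD-pNA substrate; Medium: Zinc-free HEPES pH 7.4 with 300 mM NaCl, 0.01% Triton X-100; Timing: 1 h compound preincubation, 2 h substrate cleavage, 25 °C; Measured by: Epi-absorbance of released pNA at 405 nm, two timepoints.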
procasp3 activ: activators of human procaspase-3. activation, % at 8.5 µM. hit rate 0.11% among 330,000. recombinant procaspase-3 D3A, Ac-DEVD-pNA absorbance 405 nm. P42574;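 active = activation above the mean of all tested compounds plus 3 SD, cut at about 21% in these data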
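Test system: Procaspase-3 D3A mutant, all three cleavage aspartates alanine | Dosing: Single dose, 8.5 µM nominal compound, 0.8% DMSO | Schedule: 1 h preincubation, 2 h reaction | Technique: 405 nm absorbance of p-nitroaniline, reads at 0 and 120 min | Repeats: One well per compound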
Bfl-1 A1 inh: inhibitors of the anti-apoptotic protein A1, read as caspase activation; hit rate 0.066% among 330,000; MEF A1-2A-BIM cells, Caspase-Glo 3/7 luminescence, 3 h; percent of clofoctol response, vehicle zero; caspase activation, % (concentration not given with the values);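 active = over half of replicate activation scores above 10%, or exactly half above 10 with the replicate mean above 10; inconclusive = replicate mean below 10 yet half the replicates above 10; inactive = over half of replicates below 10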
Rce1 inhib: inhibitors of yeast Ras-converting enzyme; Q03530; yeast membranes, quenched prenylated peptide cleavage fluorescence; hit rate 0.27% among 290,000; calls only;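 active = fall in fluorescence gain of 50% or more versus controls, with final raw signal at or below 3038400; inconclusive = same 50% fall but final raw signal above 3038400; inactive = fall in fluorescence gain under 50%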
Target sequence (Q03530 whole entry, looked up): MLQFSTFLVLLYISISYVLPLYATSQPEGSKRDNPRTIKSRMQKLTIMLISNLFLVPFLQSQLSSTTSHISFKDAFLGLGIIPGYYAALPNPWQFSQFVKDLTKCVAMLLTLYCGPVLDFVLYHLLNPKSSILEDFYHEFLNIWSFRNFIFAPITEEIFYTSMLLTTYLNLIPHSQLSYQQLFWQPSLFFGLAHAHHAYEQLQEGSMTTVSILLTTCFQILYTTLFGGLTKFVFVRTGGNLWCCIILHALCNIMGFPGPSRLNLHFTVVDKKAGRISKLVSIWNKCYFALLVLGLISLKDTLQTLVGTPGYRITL
Numbers stand for hits; i = inactive; ? = inconclusive; nt = not tested or not shown; + = active, no number. Compounds with a hit are over-represented: about 0.48% of the library has one in this group of screens.

SMILES | PolyA inhibitor | proCasp7 act | procasp3 activ | Bfl-1 A1 inh | Rce1 inhib
CCSCCOC(=O)C1=C(C)NC(=O)NC1c1ccccc1 (centres undefined) | i | i | i | i | +
Cc1cn(-c2cc(C(=O)Nc3ccc(C)c(NC(=O)C(=O)c4c[nH]c5ccccc45)c3)cc(C(F)(F)F)c2)cn1 | i | i | i | i | i
COc1ccc(C2=NN(c3ccc(C=O)cc3)C(c3ccccc3)C2)cc1 (centres undefined) | i | i | i | i | ?
Cc1cc(Cl)ccc1OCC(=O)OCC(=O)c1c(N)n(C)c(=O)n(C)c1=O | nt | i | i | 16 | nt
CCOC(=O)c1cc2c(=O)n3cccc(C)c3nc2n(CC(C)C)c1=NC(=O)c1ccco1 | i | i | i | i | +
Cc1cc(Cl)cc(C)c1OCC(=O)N1CCN(c2ncccn2)CC1 | nt | i | i | i | nt
CCCCc1ccc(NC(=O)CN(C)CC(=O)Nc2ccccc2Cl)cc1 | i | i | i | 18 | i
Cc1ccccc1Cn1c(O)c(N=NC(=S)Nc2ccccc2F)c2ccccc21 | i | i | i | i | i
O=C(c1ccc(Cn2cnnn2)cc1)N1CCCC(Nc2ccc(F)cc2)C1 (centres undefined) | i | i | i | i | +
Cn1cccc1Cc1nnc(SCC(=O)NCc2ccccc2Cl)n1-c1ccc(F)cc1 | 72.8 | i | i | i | i
COC(=O)c1cc(S(=O)(=O)NCC2CCN(CCc3cccs3)CC2)c[nH]1 | i | i | i | i | i
Clc1ccc(Cl)c(OCCN2CCCC2)c1 | i | i | i | i | i
COc1ccc(Cc2nnc(SCC(=O)N(C)CC(=O)Nc3ccc(C)cc3)o2)cc1 | i | i | i | i | i
OC1CCN(C(c2ccc3ncccc3c2)c2nnnn2C2CCCCC2)CC1 (centres undefined) | i | i | i | i | +
COc1cc2c(c(OC)c1OC)C(c1ccc(C)cc1)CC(=O)O2 (centres undefined) | nt | i | i | nt | nt
COc1ccc(NC(=O)COc2ccc(S(=O)(=O)N3CCOCC3)cc2C)cc1OC | i | i | i | i | i
CNC[C@H]1Oc2ccc(NC(=O)Cc3cn(C)c4ccccc34)cc2CC(=O)N([C@@H](C)CO)C[C@H]1C | nt | i | i | i | nt
Cc1oc2c(CN3CCCC3)c(O)ccc2c(=O)c1-c1ccc(Br)cc1 | i | i | i | i | +
CCOP(=O)(OCC)c1nc(-c2cccc([N+](=O)[O-])c2)oc1N1CCCCC1 | i | i | i | i | i
CCOc1ccc(OCC)c(NC(=O)c2nnn(CC(=O)Nc3cc(C)cc(C)c3)c2N)c1 | i | i | i | i | +
CCOC(=O)c1c(NC(=O)COc2ccccc2F)sc2c1CC(C)(C)NC2(C)C | i | i | i | i | +
COc1cc2cc(C(=O)O)[nH]c2c(OC)c1OC | i | i | i | i | +
CN(C)/C=N/c1c(C#N)cnn1-c1ncnc2sc(-c3ccccc3)cc12 | i | i | i | i | +
CCOC(=O)c1c(NC(=O)CSc2ncccn2)sc2c1CC(C)(C)NC2(C)C | i | i | i | i | i
Cc1ccc(NC(=O)c2cc(N3C(=O)CCC3=O)ccc2N2CCOCC2)cc1 | i | i | i | i | i
SMILES | PolyA inhibitor | proCasp7 act | procasp3 activ | Bfl-1 A1 inh | Rce1 inhib
Cn1cc(S(=O)(=O)c2ccccc2)c(=O)c2cc(F)c(N3CCOCC3)cc21 | i | i | i | i | i
COc1ccc(C(=O)Nc2ccc(S(=O)(=O)N3CCCC3)cc2)cc1[N+](=O)[O-] | i | i | i | i | i
c1ccc(-c2nnc(-c3ccccc3)c(-c3c[nH]c4ccccc34)n2)cc1 | i | i | i | i | i
Cc1ccc(N=Cc2c(O)n(C)c(=O)n(C)c2=O)nc1 | i | i | i | i | +
CCOc1cccc2sc(N(CCCN(C)C)C(=O)c3ccc(S(=O)(=O)N4CCc5ccccc5C4)cc3)nc12 | i | i | i | i | i
CCOc1ccc(CCNC(=O)c2c(C)nn(-c3ccccc3)c2Cl)cc1OCC | i | i | i | ? | i
CCOP(=O)(OCC)c1nc(-c2cccc3ccccc23)oc1NCc1ccccc1 | i | i | i | i | i
Cc1cccc2[nH]c3c(N4CCC5(CC4)OCCO5)ncnc3c12 | i | i | i | i | +
CC(C)(C)[C@H](N)C(=O)N[C@H]1CCC2C3CC=C4C[C@@H](O)CC[C@]4(C)C3CC[C@@]21C (some centres undefined) | nt | i | i | 11.4 | nt
COc1cc(C)cc(OC)c1OCC(=O)Nc1cc(C)on1 | nt | i | i | i | nt
COc1ccccc1CC(=O)Nc1ccc2c(C)cc(=O)oc2c1 | i | i | i | i | +
O=C(Nc1ccc(Cl)c(S(=O)(=O)N2CCCC2)c1)c1cc(=O)[nH]c2ccccc12 | nt | i | i | i | nt
O=C(NCC1CC1)c1ccc(Nc2nc3ccc(Br)cc3[nH]2)cc1 | i | i | i | i | +
Cc1ccc(Nc2nc(-c3ccc(S(=O)(=O)N4CCOCC4)cc3)cs2)cc1Cl | i | i | i | i | +
O=C(Nc1ccc(Cl)c([N+](=O)[O-])c1)C(Sc1ccccc1)c1ccccc1 (centres undefined) | i | i | i | i | +
Nc1nc(N2CCN(C(=O)c3ccco3)CC2)nc2ccc(Br)cc12 | i | i | i | i | i
Cc1nc2c(C)cccn2c(=O)c1NC(=O)COc1ccccc1 | i | i | i | i | +
COc1cc2c(cc1OC)C(C)N(C(=O)c1cccs1)CC2 (centres undefined) | i | i | i | i | i
CCC(=O)Nc1ccc2oc(-c3cccnc3)nc2c1 | i | i | i | i | i
Cc1nc2ccc(S(=O)(=O)Nc3ccccc3C)cc2s1 | i | i | i | i | i
O=C(COC(=O)c1cc(-c2ccccc2)nc2ccccc12)NC1CC1 | nt | i | i | i | nt
O=[N+]([O-])c1cc(S(=O)(=O)N2CCCC2)ccc1NN=C1CCCCC1 | i | i | i | i | +
CCOC(=O)C1CCN(C(=O)c2ccccc2NC(=O)C2=C(C)OCCS2)CC1 | i | i | i | i | i
CC(=O)N(Cc1ccccc1)c1nc(-c2ccccc2)cs1 | i | i | i | i | i
CCCC(C)C(=O)OCC(=O)Nc1ccc(Br)cc1 (centres undefined) | i | i | i | i | i
SMILES | PolyA inhibitor | proCasp7 act | procasp3 activ | Bfl-1 A1 inh | Rce1 inhib
COc1cc2ccccc2cc1C(=O)N(CCN(C)C)c1nc2ccc(C)cc2s1 | i | i | i | i | +
O=C1[C@@H](Oc2ccccc2)[C@@H](c2ccncc2)N1c1ccncc1 | nt | i | i | nt | nt
O=C(O)c1ccc2cccc(Cl)c2c1O | i | i | i | i | +
CCS(=O)(=O)c1ncc(Cl)c(C(=O)Nc2ccc(S(=O)(=O)N3CCCC(C)C3)cc2)n1 (centres undefined) | i | i | i | 49 | i
CCN(CC)CCn1c2ccccc2c2cnc(N=CN(C)C)c(C#N)c21 | i | i | i | ? | +
Cc1ccc(C)c(Nc2nc3ccccc3n3cnnc23)c1 | ? | i | i | i | i
CN(C(=O)COC(=O)c1nc(-c2ccccc2)n(-c2ccccc2)n1)C1CCS(=O)(=O)C1 (centres undefined) | i | i | i | i | i
CC(C)CC(=O)Nc1nc(-c2ccc(S(=O)(=O)N3CCOCC3)cc2)cs1 | i | nt | nt | nt | i

Screens deposited in PubChem by several laboratories.
